Results on eleven molecules are retold here after ChEMBL document CHEMBL4257452, “A mini-library system to investigate non-essential residues of lipid-phosphatidylserine (PS) binding peptide-peptoid hybrid PPS1” (Medchemcomm, 2017).

In data set [1] the test system is HCC4017. Briefly: Cytotoxicity against human HCC4017 cells assessed as reduction in cell viability up to 100 uM after 24 hrs by calcein-AM dye based fluorescence assay. Type of data set: functional. Conditions: in the assay text read “up to 50 uM” for “up to 100 uM”. Summed up: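 HCC4017 cells were seeded at 10 000 cells/well in triplicate, adhered overnight, and treated with a graded series of compounds for 24 h. Medium was replaced with PBS containing calcein AM (1 mM as printed) for 15 min at room temperature. Fluorescence emission was read at 520 nm.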

The test system of data set [2] is HCC4017. The experiment in a line: Cytotoxicity against human HCC4017 cells assessed as reduction in cell viability at 1 uM after 24 hrs by MTS assay. In kind it is functional, cell-based. Summed up: (§1)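 HCC4017 cells (RPMI, 5% FBS) and HBEC-3KT normal lung cells (KSFM with recombinant human EGF and bovine pituitary extract) were plated at 10 000 cells/well in triplicate and left to adhere overnight. They were exposed to 1 or 20 μM compound for 24 h. MTS reagent was then added for 2 h and absorbance read at 490 nm. Viability is % of untreated control wells.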

Data set [3] can be described thus: Cytotoxicity against human HBEC3-KT cells assessed as reduction in cell viability at 1 uM after 24 hrs by MTS assay. Type of data set: cell-based. A digest of the protocol: as §1
(In general: Formazan colour is commonly taken as a measure of viable cells.)

A short description of data set [4]: Cytotoxicity against human HBEC3-KT cells assessed as reduction in cell viability at 20 uM after 24 hrs by MTS assay. In kind it is cell-based. A digest of the protocol: as §1
Data set [5] relates to HCC4017. The experiment in a line: Cytotoxicity against human HCC4017 cells assessed as reduction in cell viability at 20 uM after 24 hrs by MTS assay. Type of data set: functional, cell-based. Summed up: as §1
The subject of data set [6] is HCC4017. Briefly: Cytotoxicity against human HCC4017 cells assessed as reduction in cell viability after 24 hrs by MTS assay. In kind it is functional, cell-based. Conditions: HCC4017, 24 h. Summed up:
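HCC4017 lung cancer cells (RPMI, 5% FBS) were seeded at 10 000 cells/well in triplicate and adhered overnight. Purified compounds were given as a concentration gradient for 24 h. MTS reagent was added for 2 h and absorbance read at 490 nm. IC50 was taken from the viability curves.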

Each structure is given as a SMILES string. The source made the active and inactive calls. No cut-off for these calls is given here. Starred links: 1 amine or outer side, 2 acyl side, 3 side chain; linkers in the order of their positions; H or OH if unused. Positions of bridges follow the written chain, without caps; N, C: chain ends. Non-standard residues stand in square brackets, D forms with d. Residues, ends and D or L forms follow the SMILES beside them. Chains are numbered I, II in the order given. Gly(N-piperonyl) = O=C(O)CNCc1ccc2c(c1)OCO2; X5 = O=C(CN(c1ccc2c(c1)OCCO2)[*:1])[*:2]; N(4-MeOBn)Gly = COc1ccc(CNCC(=O)O)cc1; X11 = Nc1ccc(CN(CC(=O)[*:2])[*:1])cc1; N((CH2)3OiPr)Gly = CC(C)OCCCNCC(=O)O; X3 = CC(c1ccccc1)N(CC(=O)[*:2])[*:1]; X9 = O=C(CN(CCOc1ccccc1)[*:1])[*:2]; X8 = O=C(CN(CC1CCNCC1)[*:1])[*:2]; Nrpe = C[C@@H](NCC(=O)O)c1ccccc1; X10 = CCC(C)CN(CC(=O)[*:2])[*:1]; NAllylGly = C=CCNCC(=O)O; Nlys = NCCCCNCC(=O)O; Nme = COCCNCC(=O)O

For the molecule `C=CCNCC(=O)N(CCOC)CC(=O)N(CC=C)CC(=O)N(CCOC)CC(=O)N(CC=C)CC(=O)NCC(=O)NC(CCCCN)C(=O)NC(CCSC)C(=O)NCCCCC(NC(=O)C(CCSC)NC(=O)C(CCCCN)NC(=O)CNC(=O)CN(CC=C)C(=O)CN(CCOC)C(=O)CN(CC=C)C(=O)CN(CCOC)C(=O)CNCC=C)C(N)=O` (configuration not stated) (I: H-[NAllylGly][Nme][NAllylGly][Nme][NAllylGly]GKMK-NH2 / II: H-[NAllylGly][Nme][NAllylGly][Nme][NAllylGly]GKM; amide I:9-II:C; configuration not given here), the outcome in the data set with HCC4017 [1] and with HCC4017 [2] was inactive. Also, the Activity result in data set [3] and in data set [4] was “Non-Toxic” in each case.
Consider `COc1ccc(CN(CC(=O)N(CCCCN)CC(=O)N[C@@H](CCCCN)C(=O)N[C@H](CCCCN)C(=O)N[C@@H](CCSC)C(=O)NCCCC[C@H](NC(=O)[C@H](CCSC)NC(=O)[C@@H](CCCCN)NC(=O)[C@H](CCCCN)NC(=O)CN(CCCCN)C(=O)CN(Cc2ccc(OC)cc2)C(=O)CN(C(=O)CN(Cc2ccc3c(c2)OCO3)C(=O)CN[C@H](C)c2ccccc2)[C@H](C)c2ccccc2)C(N)=O)C(=O)CN(C(=O)CN(Cc2ccc3c(c2)OCO3)C(=O)CN[C@H](C)c2ccccc2)[C@H](C)c2ccccc2)cc1` (I: H-[Nrpe][Gly(N-piperonyl)][Nrpe][N(4-MeOBn)Gly][Nlys]K[dK]MK-NH2 / II: H-[Nrpe][Gly(N-piperonyl)][Nrpe][N(4-MeOBn)Gly][Nlys]K[dK]M; amide I:9-II:C), for which the outcome in the data set with HCC4017 [5] and in the data set with HCC4017 [1] was Active. In addition, the result in the data set on HCC4017 [2] was inactive. In addition, the Activity entry in data set [3] and in data set [4] was “Non-Toxic” each time.
Consider `COc1ccc(CN(CC(=O)N(CC(=O)N[C@@H](CCCCN)C(=O)N[C@H](CCCCN)C(=O)N[C@@H](CCSC)C(=O)NCCCC[C@H](NC(=O)[C@H](CCSC)NC(=O)[C@@H](CCCCN)NC(=O)[C@H](CCCCN)NC(=O)CN(C(=O)CN(Cc2ccc(OC)cc2)C(=O)CN(C(=O)CN(Cc2ccc3c(c2)OCO3)C(=O)CN[C@H](C)c2ccccc2)[C@H](C)c2ccccc2)c2ccc3c(c2)OCCO3)C(N)=O)c2ccc3c(c2)OCCO3)C(=O)CN(C(=O)CN(Cc2ccc3c(c2)OCO3)C(=O)CN[C@H](C)c2ccccc2)[C@H](C)c2ccccc2)cc1` (I: H-[Nrpe][Gly(N-piperonyl)][Nrpe][N(4-MeOBn)Gly][X5]K[dK]MK-NH2 / II: H-[Nrpe][Gly(N-piperonyl)][Nrpe][N(4-MeOBn)Gly][X5]K[dK]M; amide I:9-II:C), for which, in the data set on HCC4017 [5], the result was Active. Also, the result in the data set with HCC4017 [2] was inactive. In addition, the Activity result in data set [3] and in data set [4] was “Non-Toxic” each time.
Usually IC50 stands for the point on the concentration scale where inhibition reaches its midpoint. `COc1ccc(CN(CC(=O)NC(Cc2ccccc2)C(=O)NC(CCCCN)C(=O)NC(CCCCN)C(=O)NC(CCSC)C(=O)NCCCCC(NC(=O)C(CCSC)NC(=O)C(CCCCN)NC(=O)C(CCCCN)NC(=O)C(Cc2ccccc2)NC(=O)CN(Cc2ccc(OC)cc2)C(=O)CN(C(=O)CN(Cc2ccc3c(c2)OCO3)C(=O)CNC(C)c2ccccc2)C(C)c2ccccc2)C(N)=O)C(=O)CN(C(=O)CN(Cc2ccc3c(c2)OCO3)C(=O)CNC(C)c2ccccc2)C(C)c2ccccc2)cc1` (configuration not stated) (I: H-[X3][Gly(N-piperonyl)][X3][N(4-MeOBn)Gly]FKKMK-NH2 / II: H-[X3][Gly(N-piperonyl)][X3][N(4-MeOBn)Gly]FKKM; amide I:9-II:C; configuration not given here): in the data set with HCC4017 [5], the outcome was Active. Also, the IC50 in the data set on HCC4017 [6] was 7 to 10 µM. The outcome with HCC4017 [2] was inactive. For the same molecule, the Activity result in data set [3] and in data set [4] was “Non-Toxic” in each case.
With `COc1ccc(CN(CC(=O)NC(C(=O)NC(CCCCN)C(=O)NC(CCCCN)C(=O)NC(CCSC)C(=O)NCCCCC(NC(=O)C(CCSC)NC(=O)C(CCCCN)NC(=O)C(CCCCN)NC(=O)C(NC(=O)CN(Cc2ccc(OC)cc2)C(=O)CN(C(=O)CN(Cc2ccc3c(c2)OCO3)C(=O)CNC(C)c2ccccc2)C(C)c2ccccc2)C(C)O)C(N)=O)C(C)O)C(=O)CN(C(=O)CN(Cc2ccc3c(c2)OCO3)C(=O)CNC(C)c2ccccc2)C(C)c2ccccc2)cc1` (configuration not stated) (I: H-[X3][Gly(N-piperonyl)][X3][N(4-MeOBn)Gly]TKKMK-NH2 / II: H-[X3][Gly(N-piperonyl)][X3][N(4-MeOBn)Gly]TKKM; amide I:9-II:C; configuration not given here), in the data set with HCC4017 [5], the outcome was Active. The half-maximal inhibitory concentration (IC50) in the data set with HCC4017 [6] is 14 µM.
As for `COc1ccc(CN(CC(=O)N(CCCOC(C)C)CC(=O)NC(CCCCN)C(=O)NC(CCCCN)C(=O)NC(CCSC)C(=O)NCCCCC(NC(=O)C(CCSC)NC(=O)C(CCCCN)NC(=O)C(CCCCN)NC(=O)CN(CCCOC(C)C)C(=O)CN(Cc2ccc(OC)cc2)C(=O)CN(C(=O)CN(Cc2ccc3c(c2)OCO3)C(=O)CNC(C)c2ccccc2)C(C)c2ccccc2)C(N)=O)C(=O)CN(C(=O)CN(Cc2ccc3c(c2)OCO3)C(=O)CNC(C)c2ccccc2)C(C)c2ccccc2)cc1` (configuration not stated) (I: H-[X3][Gly(N-piperonyl)][X3][N(4-MeOBn)Gly][N((CH2)3OiPr)Gly]KKMK-NH2 / II: H-[X3][Gly(N-piperonyl)][X3][N(4-MeOBn)Gly][N((CH2)3OiPr)Gly]KKM; amide I:9-II:C; configuration not given here), the outcome in the data set on HCC4017 [5] and with HCC4017 [1] was Active. Besides, the half-inhibitory concentration (IC50) in the data set with HCC4017 [6] lay in the range of 7 to 10 µM. Moreover, the outcome in the data set on HCC4017 [2] was inactive. In addition, the Activity entry in data set [3] and in data set [4] was “Non-Toxic” throughout.
In the case of `COc1ccc(CN(CC(=O)N(CCCCN)CC(=O)NC(CCCCN)C(=O)NC(CCCCN)C(=O)NCCCCC(NC(=O)C(CCCCN)NC(=O)C(CCCCN)NC(=O)CN(CCCCN)C(=O)CN(Cc2ccc(OC)cc2)C(=O)CN(C(=O)CN(Cc2ccc3c(c2)OCO3)C(=O)CNC(C)c2ccccc2)C(C)c2ccccc2)C(N)=O)C(=O)CN(C(=O)CN(Cc2ccc3c(c2)OCO3)C(=O)CNC(C)c2ccccc2)C(C)c2ccccc2)cc1` (configuration not stated) (I: H-[X3][Gly(N-piperonyl)][X3][N(4-MeOBn)Gly][Nlys]KKK-NH2 / II: H-[X3][Gly(N-piperonyl)][X3][N(4-MeOBn)Gly][Nlys]KK; amide I:8-II:C; configuration not given here), the result in the data set with HCC4017 [5] and with HCC4017 [1] was Active.
In the case of `COc1ccc(CN(CC(=O)N(CC(=O)NC(CCCCN)C(=O)NC(CCCCN)C(=O)NC(CCSC)C(=O)NCCCCC(NC(=O)C(CCSC)NC(=O)C(CCCCN)NC(=O)C(CCCCN)NC(=O)CN(CC2CCNCC2)C(=O)CN(Cc2ccc(OC)cc2)C(=O)CN(C(=O)CN(Cc2ccc3c(c2)OCO3)C(=O)CNC(C)c2ccccc2)C(C)c2ccccc2)C(N)=O)CC2CCNCC2)C(=O)CN(C(=O)CN(Cc2ccc3c(c2)OCO3)C(=O)CNC(C)c2ccccc2)C(C)c2ccccc2)cc1` (configuration not stated) (I: H-[X3][Gly(N-piperonyl)][X3][N(4-MeOBn)Gly][X8]KKMK-NH2 / II: H-[X3][Gly(N-piperonyl)][X3][N(4-MeOBn)Gly][X8]KKM; amide I:9-II:C; configuration not given here), the result with HCC4017 [5] was Active.
The same measure, in the same setting: then `COc1ccc(CN(CC(=O)N(CCOc2ccccc2)CC(=O)NC(CCCCN)C(=O)NC(CCCCN)C(=O)NC(CCSC)C(=O)NCCCCC(NC(=O)C(CCSC)NC(=O)C(CCCCN)NC(=O)C(CCCCN)NC(=O)CN(CCOc2ccccc2)C(=O)CN(Cc2ccc(OC)cc2)C(=O)CN(C(=O)CN(Cc2ccc3c(c2)OCO3)C(=O)CNC(C)c2ccccc2)C(C)c2ccccc2)C(N)=O)C(=O)CN(C(=O)CN(Cc2ccc3c(c2)OCO3)C(=O)CNC(C)c2ccccc2)C(C)c2ccccc2)cc1` (configuration not stated) (I: H-[X3][Gly(N-piperonyl)][X3][N(4-MeOBn)Gly][X9]KKMK-NH2 / II: H-[X3][Gly(N-piperonyl)][X3][N(4-MeOBn)Gly][X9]KKM; amide I:9-II:C; configuration not given here), with “Active”; and `CCC(C)CN(CC(=O)NC(CCCCN)C(=O)NC(CCCCN)C(=O)NC(CCSC)C(=O)NCCCCC(NC(=O)C(CCSC)NC(=O)C(CCCCN)NC(=O)C(CCCCN)NC(=O)CN(CC(C)CC)C(=O)CN(Cc1ccc(OC)cc1)C(=O)CN(C(=O)CN(Cc1ccc2c(c1)OCO2)C(=O)CNC(C)c1ccccc1)C(C)c1ccccc1)C(N)=O)C(=O)CN(Cc1ccc(OC)cc1)C(=O)CN(C(=O)CN(Cc1ccc2c(c1)OCO2)C(=O)CNC(C)c1ccccc1)C(C)c1ccccc1` (configuration not stated) (I: H-[X3][Gly(N-piperonyl)][X3][N(4-MeOBn)Gly][X10]KKMK-NH2 / II: H-[X3][Gly(N-piperonyl)][X3][N(4-MeOBn)Gly][X10]KKM; amide I:9-II:C; configuration not given here), with “Active”; and `COc1ccc(CN(CC(=O)N(CC(=O)NC(CCCCN)C(=O)NC(CCCCN)C(=O)NC(CCSC)C(=O)NCCCCC(NC(=O)C(CCSC)NC(=O)C(CCCCN)NC(=O)C(CCCCN)NC(=O)CN(Cc2ccc(N)cc2)C(=O)CN(Cc2ccc(OC)cc2)C(=O)CN(C(=O)CN(Cc2ccc3c(c2)OCO3)C(=O)CNC(C)c2ccccc2)C(C)c2ccccc2)C(N)=O)Cc2ccc(N)cc2)C(=O)CN(C(=O)CN(Cc2ccc3c(c2)OCO3)C(=O)CNC(C)c2ccccc2)C(C)c2ccccc2)cc1` (configuration not stated) (I: H-[X3][Gly(N-piperonyl)][X3][N(4-MeOBn)Gly][X11]KKMK-NH2 / II: H-[X3][Gly(N-piperonyl)][X3][N(4-MeOBn)Gly][X11]KKM; amide I:9-II:C; configuration not given here), with “Active”.
